The list is not random: actives were taken first. Their share in the collection is about 1.8%.
CHRM4 antagonist = CHRM4 antagonism in calcium assay | P08173 | CHO-hM4 cells, ACh EC80, Fluo-8 calcium fluorescence | inhibition, % at 3 µM | 0.73% of 360,000 active | AID 624125;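 active = inhibition above its plate's cutoff, the mean inhibition of sample wells plus 3 SD, cut at about 27% in these data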;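 also: 0% = acetylcholine EC80 with DMSO and 100% = DMSO without agonist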
CHRM5 antagonist = blocks acetylcholine activation of human M5 receptor | CHO-hM5 cells, Fluo-8 calcium fluorescence, ACh EC80 | inhibition, % at 3 µM | 0.59% of 360,000 active;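 active = inhibition above a per-plate cutoff, the mean of that plate's test compounds plus 3 SD, cut at about 27% in these data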;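 also: 0% = acetylcholine EC80 with DMSO and 100% = DMSO without agonist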
Target sequence (P08912 whole entry, looked up): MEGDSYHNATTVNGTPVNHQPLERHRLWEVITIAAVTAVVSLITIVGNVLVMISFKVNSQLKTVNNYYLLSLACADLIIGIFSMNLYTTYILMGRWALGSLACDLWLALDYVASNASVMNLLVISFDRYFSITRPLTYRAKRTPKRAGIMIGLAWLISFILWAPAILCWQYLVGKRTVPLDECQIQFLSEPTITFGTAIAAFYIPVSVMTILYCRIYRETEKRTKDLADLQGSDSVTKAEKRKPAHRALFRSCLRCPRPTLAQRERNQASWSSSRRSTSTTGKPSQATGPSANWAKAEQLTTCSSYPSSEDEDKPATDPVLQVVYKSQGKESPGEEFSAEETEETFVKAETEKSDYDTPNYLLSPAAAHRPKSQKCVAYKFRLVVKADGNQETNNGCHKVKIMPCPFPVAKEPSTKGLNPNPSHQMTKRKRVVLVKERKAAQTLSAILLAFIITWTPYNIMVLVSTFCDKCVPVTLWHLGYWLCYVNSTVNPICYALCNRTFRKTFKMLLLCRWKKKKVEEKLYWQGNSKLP
M4 ag = agonists of human muscarinic M4 receptor (CHRM4); P08173; CHO-K1 hM4/Gqi5, Fluo-8 calcium fluorescence; vehicle 0%, full acetylcholine response 100%; activation, % at 3 µM; 0.14% of 360,000 active; AID 624127;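 active = activation above the run mean over all test wells plus 3 SD, cut at about 32% in these data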;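 also: peak over basal fluorescence ratio per well then scaled between controls; 0% = DMSO wells and 100% = acetylcholine at EC100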
CHRM4 PAM = CHRM4 positive allosteric modulation; CHO-K1 hM4/Gqi5, Fluo-8 calcium fluorescence, ACh EC20; 0% = ACh EC20, 100% = maximal ACh; activation, % at 3 µM; 0.4% of 360,000 active; AID 624126;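 active = activation above its plate's cutoff, the mean activation of sample wells plus 3 SD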
M5 PAM = positive allosteric modulators of human muscarinic M5 receptor; AID 624038; P08912; 0.3% of 360,000 active; activation, % at 3 µM; CHO-K1 hM5, Fluo-8 calcium, ACh EC20 PAM; 0% = ACh EC20, 100% = ACh EC100;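 active = activation above the run cutoff, the mean activation of all test compounds plus 3 SD, cut at about 18% in these data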
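System – CHO-K1 hM5 cells · Compound – 3 µM, single dose · Incubation – compound preincubation 140 s before EC20 acetylcholine addition · Technique – Fluo-8 calcium fluorescence · Measure – Max/basal fluorescence ratio as % of EC20–EC100 ACh window · Benchmarks – low control EC20 acetylcholine (0%), high control EC100 acetylcholine (100%) · Replication – singlicate, one well per test compound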
M5 ag = CHRM5 agonism in calcium assay | 0.19% of 360,000 active | AID 624037 | P08912 | activation, % at 3 µM | CHO-K1 hM5 cells, Fluo-8 calcium fluorescence; 0% DMSO wells, 100% maximal acetylcholine response;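 active = activation above the run's mean over test compounds plus 3 SD, cut at about 23% in these data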;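 also: signal is peak over basal fluorescence ratio across the kinetic read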
An asterisk follows results filed as active.

`O=C(NCC(c1ccco1)N1CCCC1)c1cccc(NS(=O)(=O)c2ccccc2)c1` (centres undefined) gave CHRM4 antagonist 74.4*, CHRM5 antagonist 7.3, M4 ag 1.2, CHRM4 PAM -18.0, M5 PAM -7.2 and M5 ag -7.9.
Screening CCN(CC)c1nc(C=Cc2ccc(N(C)C)cc2)c2nccnc2n1 returned CHRM4 antagonist 40.9*, CHRM5 antagonist 50.5*, M4 ag 29.2, CHRM4 PAM -9.7, M5 PAM -12.6 and M5 ag 31.2*.
`COc1cc(N=C2C(=O)N3c4c(cccc42)C(C)=CC3(C)C)cc(OC)c1` gave CHRM4 antagonist -17.2, CHRM5 antagonist -10.7, M4 ag 2.2, CHRM4 PAM 9.6, M5 PAM 4.3 and M5 ag 26.8*.
`CC(NC(N)=O)C(=O)Nc1ccc(Cl)c(S(=O)(=O)Nc2ccc(Br)cc2)c1` (centres undefined) gave CHRM4 antagonist -6.7, CHRM5 antagonist 7.8, M4 ag 7.3, CHRM4 PAM -0.1, M5 PAM 2.1 and M5 ag 1.6.
C/C=C1\NC(=O)[C@H](C)NC(=O)[C@@H](NC(=O)[C@@H](Cc2ccc(O)cc2)NC(=O)[C@@H](NC(=O)/C(C)=C/C)C(C)C)[C@@H](C)OC(=O)[C@H](CCCCc2ccc(O)cc2)NC(=O)[C@@H](CCC(=O)O)NC1=O was read as CHRM4 antagonist -4.5, CHRM5 antagonist 1.0, M4 ag 0.6, CHRM4 PAM 3.7, M5 PAM 1.2 and M5 ag 0.9.
Screening CCN(CC(=O)Nc1ccc(NC(C)=O)cc1)C(=O)CN1C(=O)NC(C)(c2ccc3ccccc3c2)C1=O (centres undefined) returned CHRM4 antagonist -8.1, CHRM5 antagonist -2.6, M4 ag 1.4, CHRM4 PAM 26.6*, M5 PAM 5.4 and M5 ag 4.2.
O=S(=O)(c1ccc(Cl)nc1)N(Cc1ccccc1)Cc1ccccc1 was read as CHRM4 antagonist 33.1*, CHRM5 antagonist 14.4, M4 ag -2.2, CHRM4 PAM -29.9, M5 PAM -11.3 and M5 ag -4.8.
For Cc1c(C(=O)N/N=C/c2ccc(N3CCOCC3)cc2)nc2ccccn12 the results were CHRM4 antagonist -0.4, CHRM5 antagonist 6.3, M4 ag 0.1, CHRM4 PAM -9.3, M5 PAM -2.8 and M5 ag 0.7.
Screening O=C(NCc1ccccn1)c1ccc(=O)oc1 returned CHRM4 antagonist 10.3, CHRM5 antagonist -3.4, M4 ag 0.5, CHRM4 PAM 30.9*, M5 PAM 1.2 and M5 ag 1.3.
For O=C(NCc1ccccc1)C(C1CC1)n1c(Cc2cc(F)cc(F)c2)nc2ccccc21 (centres undefined) the results were CHRM4 antagonist -7.0, CHRM5 antagonist -0.9, M4 ag 13.6, CHRM4 PAM -1.1, M5 PAM -0.4 and M5 ag 2.0.
COc1cc(NC(=O)CN(C)S(=O)(=O)c2ccc(C)cc2)cc(OC)c1 was read as CHRM4 antagonist -8.2, CHRM5 antagonist -5.6, M4 ag 2.0, CHRM4 PAM 17.8*, M5 PAM 5.0 and M5 ag -12.2.
Screening CCC1CCCCN1S(=O)(=O)c1ccc(S(=O)(=O)N(Cc2cccs2)C2CC2)cc1 (centres undefined) returned CHRM4 antagonist 45.1*, CHRM5 antagonist 10.7, M4 ag 5.2, CHRM4 PAM -17.7, M5 PAM -21.8 and M5 ag -4.2.
For O=C(NC(NNc1ccc([N+](=O)[O-])cc1)(C(F)(F)F)C(F)(F)F)c1ccc(Cl)cc1 the results were CHRM4 antagonist 3.4, CHRM5 antagonist 27.2*, M4 ag 10.4, CHRM4 PAM -9.6, M5 PAM -37.9 and M5 ag -0.1.
Screening CC(C)OC(=O)c1cc(C(=O)c2cc(F)ccc2O)coc1=N returned CHRM4 antagonist 6.4, CHRM5 antagonist -6.3, M4 ag 0.3, CHRM4 PAM 16.2, M5 PAM 13.0 and M5 ag 12.7.
Screening COc1ccc(S(=O)(=O)N2CCN(c3ccccc3)CC2)cc1 returned CHRM4 antagonist 4.0, CHRM5 antagonist 28.4*, M4 ag 0.7, CHRM4 PAM 1.1, M5 PAM -11.5 and M5 ag -5.4.
For C#CCOc1ccc(CNC[C@H]2O[C@@H](n3ccc(=O)[nH]c3=O)[C@H](O)[C@@H]2O)cc1 the results were CHRM4 antagonist 3.5, CHRM5 antagonist 6.0, M4 ag -0.2, CHRM4 PAM -4.4, M5 PAM 1.6 and M5 ag 0.0.
For O=C(NCCN1CCN(c2cccc(Cl)c2)CC1)Nc1ccccc1 the results were CHRM4 antagonist 1.6, CHRM5 antagonist 1.3, M4 ag 4.6, CHRM4 PAM -12.8, M5 PAM -7.2 and M5 ag -3.5.
CCCCOc1cc(NCc2ccccc2)c2ncn(C(C)C)c2c1 was read as CHRM4 antagonist -23.3, CHRM5 antagonist 7.7, M4 ag 11.2, CHRM4 PAM 28.8*, M5 PAM 12.8 and M5 ag 12.6.
`CCOC(=O)COc1ccc(S(=O)(=O)N2CCN(c3ccc(OC)cc3)CC2)cc1` gave CHRM4 antagonist 9.4, CHRM5 antagonist 33.3*, M4 ag 13.7, CHRM4 PAM -8.8, M5 PAM -14.7 and M5 ag -2.7.
For Cc1cc(C)c(C(O)c2ncc(-c3cccc(F)c3)[nH]2)c(C)c1 (centres undefined) the results were CHRM4 antagonist -5.7, CHRM5 antagonist -1.9, M4 ag 1.4, CHRM4 PAM 1.4, M5 PAM 0.0 and M5 ag -1.5.
Screening CCOC(=O)c1ccc(NC(=S)NC(=O)COc2ccccc2)cc1 returned CHRM4 antagonist 1.4, CHRM5 antagonist -10.4, M4 ag 2.4, CHRM4 PAM -2.2, M5 PAM -1.7 and M5 ag 1.7.
For CC(=O)Nc1ccc(C=NN=C2c3ccccc3-c3ccccc32)cc1 the results were CHRM4 antagonist 3.8, CHRM5 antagonist -9.2, M4 ag 2.4, CHRM4 PAM 17.5*, M5 PAM 11.1 and M5 ag 3.2.
For NC(=O)CC[C@@H]1NC(=O)[C@H](CO)NC(=O)c2cc([N+](=O)[O-])cc(I)c2OCC[C@@H](C(N)=O)NC1=O the results were CHRM4 antagonist 7.1, CHRM5 antagonist -3.5, M4 ag 0.9, CHRM4 PAM 5.3, M5 PAM 1.8 and M5 ag 5.0.
O=C(Nc1ccc(S(=O)(=O)N2CCc3ccccc3C2)cc1)C1CCCO1 (centres undefined) was read as CHRM4 antagonist -0.2, CHRM5 antagonist 5.7, M4 ag 8.3, CHRM4 PAM 0.8, M5 PAM -2.6 and M5 ag 5.1.
For C/C(N)=C(/C#N)C(=O)COC(=O)c1ccc(C)c(S(=O)(=O)N2CCCCC2)c1 the results were CHRM4 antagonist -3.8, CHRM5 antagonist 5.5, M4 ag 4.8, CHRM4 PAM 6.2, M5 PAM 32.8* and M5 ag 8.4.
COc1ccc(C)cc1S(=O)(=O)N(CC(=O)O)c1ccccc1 was read as CHRM4 antagonist -3.5, CHRM5 antagonist -4.5, M4 ag 0.8, CHRM4 PAM -0.7, M5 PAM 2.7 and M5 ag -1.0.
